Rows were chosen to be rich in hits. Some 4.9% of all compounds tested hit in one or more screens of this group.
NF-kB expr up: activators of NF-kB expression in neurons, primary screen, cell-based, HTS. human neuronal cells, NF-kB reporter expression; stronger effect = higher value. fold change at 12.5 µM. 1.6% of 190,000 active. AID 1239, 2008; in the data active means fold change above about 3.3
STAT1 act: STAT1 signaling activators, primary screen, cell-based, HTS, luciferase reporter. activation (% of control), % at 5.5 µM. AID 932, 2007. 2.6% of 200,000 active. NIH 3T3 STAT1-luciferase reporter, IFN-gamma, luminescence; 100% = IFN-gamma alone, no compound;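 active means activation above the screen-wide mean activation plus 3 SD, cut at about 130% in these data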;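 further: raw ratio to IFN-gamma control signal so 100% means no change and 0% no light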
APP 5'UTR act: activators of APP 5'UTR luciferase reporter, primary screen, SH-SY5Y cells | activation, % at 2 µM | 1% of 190,000 active | SH-SY5Y APP 5'UTR luciferase reporter, luminescence; zero percent = DMSO vehicle wells | AID 1276, 2008;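 active means activation above a set limit, based on mean plus 3 SD of controls, cut at about 140% in these data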
STAT3 blocker: IL-6 driven STAT3 reporter inhibitors, primary screen, U3A cells, luciferase, luminescence, MLSCN library | IL-6 STAT3-luciferase reporter; host cell line lacks STAT1 | inhibition, % at 5.5 µM | 0.89% of 190,000 active | AID 862, 2007;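 active means inhibition above the mean inhibition across all screened compounds plus 3 SD, cut at about 44% in these data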;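 further: 0% = DMSO only wells and 100% = 100 µM nifuroxazide control wells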
STAT3 act: IL-6 driven STAT3 reporter potentiators, primary screen, U3A cells, luciferase, luminescence, MLSCN library | IL-6 STAT3-luciferase reporter; 100% = signal with IL-6 EC80 alone | activation (% of control), % at 5.6 µM | 0.91% of 190,000 active | AID 871, 2007;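 active means activation above the screen-wide mean of compound activation plus 3 SD, cut at about 130% in these data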;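 further: 0% = background luminescence of wells with medium and substrate only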
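Test system: Human STAT1-deficient U3A cells with stable STAT3-luciferase reporter | Also added: Interleukin-6, 33 ng/mL | Timing: Compound pre-incubation 1 h before IL-6, then 6 h stimulation at 37 °C | Technique: Luciferase reporter luminescence | Read-out: Percent of IL-6-only median luminescence | Benchmarks: IL-6-only wells as 100% reference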
STAT1 inh: STAT1 signaling inhibitors, primary screen, cell-based, HTS, luciferase reporter. NIH 3T3 STAT1-luciferase reporter, IFN-gamma, luminescence. inhibition, % at 5.5 µM. 0.35% of 200,000 active;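 active means inhibition above a set limit, the mean inhibition across all tested compounds plus 3 SD, cut at about 34% in these data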;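 further: 0% = IFN-gamma with DMSO and 100% = IFN-gamma with 300 µM nifuroxazide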
Numbers without * were called inactive; nt = no result shown.

SMILES | NF-kB expr up | STAT1 act | APP 5'UTR act | STAT3 blocker | STAT3 act | STAT1 inh
O=C(NCC1CCCO1)C(c1ccc(F)cc1)N(C(=O)Cn1nnc(-c2ccc(F)cc2)n1)c1cccc(O)c1 (stereo not drawn) | 0.73 | 101 | 18 | 9 | 98 | -3
Cc1csc(SCc2nnc(-c3ccccc3Br)o2)n1 | 5.4* | 134* | 185* | 7 | 98 | -37
c1ccc2c(c1)[nH]c1c(N3CCN(C4CCCCC4)CC3)ncnc12 | 0.6 | 86 | 5 | -20 | 123 | 15
Fc1cccc(CN2CCN(c3nc4nonc4nc3NC3CC3)CC2)c1 | 0.91 | 99 | -3 | 0 | 105 | 1
Fc1ccc(-n2nnc(-c3cccnc3)n2)cc1 | 2.1 | 149* | 24 | nt | nt | -51
O=C1OC(Cc2ccccn2)C(O)=C1C1=NCCCN1 (stereo not drawn) | 1.4 | 110 | 8 | -2 | 101 | -12
COc1ccc(NC(=O)/C=C/c2ccc(F)cc2)cn1 | 2 | 136* | 19 | 7 | 96 | -40
Nc1nc(CSc2ncccn2)nc(Nc2ccccc2)n1 | 2.9 | 134* | 46 | -18 | 116 | -37
Cc1ccc(Sc2ncccc2COC(=O)NC(C)C)cc1 | 1.9 | 125 | 36 | -8 | 114 | -27
Cc1cc(C)nc(-n2nc(C)c(Sc3ccc(F)cc3)c2N)n1 | 3 | 131* | 165* | -28 | 125 | -33
CCOC(=O)C(NC(=O)NCc1ccccc1OC)(OCC)C(F)(F)F (stereo not drawn) | 1 | 106 | -12 | 4 | 96 | -7
CSc1ccc(/C=N/Nc2ccc(Cl)c(C(=O)O)c2)cc1 | 12* | 107 | 139* | -5 | 105 | -7
O=C1COc2ccc(C(=O)/C=C/c3ccccc3)cc2N1 | 3.3* | 98 | 6 | 15 | 87 | 2
Cc1ccc2nc(NC(=O)/C=C/c3ccc4c(c3)OCO4)sc2c1 | 1.1 | 104 | 21 | 5 | 94 | -2
O=C(Nc1ccon1)c1sc2cc(F)ccc2c1Cl | 2.4 | 131* | 34 | -19 | 119 | -35
CCOC(=O)Cn1nc(C)c(NC(=O)c2ccc([N+](=O)[O-])c(C)c2)c1C | 1 | 76 | 4 | 6 | 96 | 25
O=C(NCc1cccs1)c1cc(-c2cccs2)on1 | 2.3 | 138* | 76 | 2 | 99 | -42
COc1ccc(/C=N/n2cnnc2SCCO)cc1OC | 1.4 | 99 | 9 | -13 | 112 | 1
O=C1C(C=NCc2cccnc2)=C(O)c2ccccc21 | 2.8 | 130* | 15 | 1 | 103 | -33
CCCN1CCc2c(sc(NC(=S)NC(=O)c3ccccc3)c2C#N)C1 | 0.85 | 116 | 36 | -7 | 112 | -20
O=C(N/N=C/c1ccccc1Cl)c1ccc(F)cc1 | 2.8 | 138* | 76 | 24 | 84 | -43
COc1ccc(N2C(=O)CC(Sc3nc4c(cc3C#N)CCC4)C2=O)cc1 (stereo not drawn) | 1.2 | 100 | 1 | 32 | 77 | -2
CC(=O)Nc1ccc(C(=O)/C=C/c2ccco2)cc1 | 1.3 | 101 | 38 | -8 | 105 | -1
Cc1ccc(C(=O)N2CCN(S(=O)(=O)c3ccc(C)c([N+](=O)[O-])c3)C2)cc1 | 1.1 | 93 | -2 | 17 | 90 | 5
O=C(NCCCCc1ccccc1)c1ccccc1 | 1.4 | 110 | -21 | 14 | 92 | -8
SMILES | NF-kB expr up | STAT1 act | APP 5'UTR act | STAT3 blocker | STAT3 act | STAT1 inh
O=C(c1ccc(Cl)cc1)[C@@H]1[C@@H]2C(=O)N(c3cccc4ccccc34)C(=O)[C@@H]2C2c3ccccc3C=NN21 (stereo partly drawn) | 0.84 | 94 | 2 | -6 | 107 | 6
Cc1ccnc(N/N=C/c2ccccc2)n1 | 2.5 | 145* | 83 | 0 | 96 | -50
O=C(NCC(=O)N(c1cccc(F)c1)C(C(=O)NC1CCCC1)c1cccnc1)c1cccs1 (stereo not drawn) | 1 | 104 | -17 | 13 | 95 | -5
CCCc1ccc(OC(=O)c2ccc(O)cc2Cl)cc1 | 4.3* | 119 | 218* | 28 | 82 | -20
Cc1ccc(-c2cn3nc(C)c(C)nc3n2)cc1 | 4.7* | 111 | 47 | -4 | 107 | -14
CC[n+]1c(/C=C2/C=C(C)CC(C)(C)C2)sc2ccc(OC)cc21 | 0.95 | 76 | 0 | 58* | 54 | 26
C(=N\Nc1nc2ccccc2[nH]1)/c1cccs1 | 4.1* | 148* | 137* | 14 | 97 | -54
COc1ccc(C2=Nn3c(nnc3-c3ccco3)SC2)cc1 | 4.8* | 105 | -11 | 19 | 87 | -6
O=C1CC2c3ccccc3C1C1C(=O)N(Cc3ccccc3)C(=O)C21 (stereo not drawn) | 1.1 | 105 | 33 | 8 | 97 | -5
COc1ccc(OCCOC(=O)c2[nH]c(C)c(C(C)=O)c2C)cc1 | 5.8* | 89 | -4 | 20 | 86 | 12
Brc1cc2c(cc1/C=N/Nc1nc(N3CCOCC3)nc(N3CCOCC3)n1)OCO2 | 0.77 | 101 | -7 | -18 | 119 | -1
CC(C)C(Nc1ncnc2c1oc1ccccc12)C(=O)O (stereo not drawn) | nt | 91 | 17 | -22 | 124 | 8
C#Cc1ccc([C@H]2C=C(C(=O)N3CCOCC3)O[C@@H](OCC)[C@@H]2CCCO)cc1 | 1 | 104 | -2 | nt | nt | -3
CCC(c1nnnn1C1CCCC1)N1CCN(c2cccc(OC)c2)CC1 (stereo not drawn) | 1.1 | 95 | 23 | 7 | 99 | 5
COc1cccc(N=c2oc3ccccc3cc2-c2nc3ccccc3[nH]2)c1 | 3.5* | 147* | 132 | -47 | 143* | -51
Cc1c(C(=O)Nc2ccc(-c3nnc4n3CCCCC4)cc2)oc2ccc(Br)cc12 | 0.37 | 103 | -2 | 25 | 82 | -3
COc1ccc(-c2noc(CCc3ccccc3)n2)cc1 | 1.6 | 134* | 40 | 8 | 97 | -40
O=C(c1ccccc1)c1cc(-c2ccccc2)on1 | 2 | 81 | 184* | 38 | 70 | 20
O=C1C2C3c4ccccc4C(c4ccccc43)C2C(=O)N1c1nc(-c2ccccc2)cs1 (stereo not drawn) | 1.1 | 106 | -18 | 9 | 98 | -6
CSc1ccccc1-c1nnc(-c2ccccc2)o1 | 5.5* | 144* | 140* | -20 | 121 | -49
O=C(O)c1cc(N/N=C/C(Cl)=C/c2ccccc2)ccc1Cl | 0.96 | 45 | 120 | 51* | 62 | 59*
CC(=O)NC(=S)Nc1sc2c(c1C(N)=O)CCC(C)C2 (stereo not drawn) | 3.5* | 132* | 65 | 5 | 98 | -37
CC1(C)C(=O)Nc2ccccc2N1C(=O)COc1cccnc1[N+](=O)[O-] | 1.1 | 94 | -5 | 19 | 90 | 4
CC(C)n1cnc2cc(NCc3nc4ccccc4n3C)ccc21 | 1.2 | 150* | 186* | -4 | 107 | -55
CC(C)c1ccc(NC(=O)COc2ccccn2)cc1 | 1.3 | 130* | 42 | 20 | 88 | -34
